Data from ChEMBL document CHEMBL3414544, “PAINS in the assay: chemical mechanisms of assay interference and promiscuous enzymatic inhibition observed during a sulfhydryl-scavenging HTS” (J Med Chem, 2015).
Calls of active or inactive are those of the source.

Columns and labels:
[1] = biological target: T1, Histone acetyltransferase RTT109 (Saccharomyces cerevisiae (strain ATCC 204508 / S288c) (Baker's yeast)) (UniProt Q07794); assay: Inhibition of Vps75-stimulated recombinant Saccharomyces cerevisiae histone acetyltransferase Rtt109 assessed as H3K27 acetylated product at […] after 45 mins by Slot bolt inhibiton assay
T1 sequence (whole entry): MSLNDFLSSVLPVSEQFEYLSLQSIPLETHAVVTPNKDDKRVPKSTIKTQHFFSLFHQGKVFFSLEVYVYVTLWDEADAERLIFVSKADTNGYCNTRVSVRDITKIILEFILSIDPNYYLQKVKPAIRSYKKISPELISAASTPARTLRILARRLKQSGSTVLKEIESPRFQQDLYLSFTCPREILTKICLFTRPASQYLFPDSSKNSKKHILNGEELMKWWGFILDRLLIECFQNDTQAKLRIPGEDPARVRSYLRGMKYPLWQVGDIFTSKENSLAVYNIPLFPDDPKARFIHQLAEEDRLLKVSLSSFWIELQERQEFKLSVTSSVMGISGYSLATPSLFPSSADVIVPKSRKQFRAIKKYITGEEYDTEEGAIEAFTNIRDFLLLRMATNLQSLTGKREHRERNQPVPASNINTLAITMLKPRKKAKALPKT

[2] = Fluorescence quenching in HTS buffer assessed as fluorescence signal reduction at 10 uM after 10 mins; format: physicochemical
[3] = Fluorescence quenching assessed as fluorescence signal reduction at 10 uM after 10 mins; format: physicochemical
Outline: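 CPM (20 μM final) and CoA (5 μM final) reacted to completion in assay buffer (stable plateau, usually ~5 min); adduct solution added to wells preplated with compound; shaken 5 min, equilibrated 5 min at room temperature; fluorescence intensity read as percent signal reduction versus DMSO controls. Flagged as quencher at >20% signal reduction at 10 μM final compound.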

[4] = biological target: T1, Histone acetyltransferase RTT109 (Saccharomyces cerevisiae (strain ATCC 204508 / S288c) (Baker's yeast)); assay: Inhibition of Vps75-stimulated recombinant Saccharomyces cerevisiae histone acetyltransferase Rtt109 assessed as H3K56 acetylated product at […] after 45 mins by Slot bolt inhibiton assay
[5] = Fluorescence quenching in HTS buffer with 20 uM 7-diethylamino-3-(4'-maleimidyl-phenyl)-4-methylcoumarin assessed as fluorescence signal reduction at 10 uM after 10 mins; format: physicochemical
[6] = Fluorescence quenching in HTS buffer with […] CoA assessed as fluorescence signal reduction at 10 uM after 10 mins; format: physicochemical

| Compound | Activity [1] | Activity [2] | Activity [3] | Activity [4] | Activity [5] | Activity [6] |
| --- | --- | --- | --- | --- | --- | --- |
| O=C1CC(Sc2nnc(-c3ccccc3)[nH]2)C(=O)N1c1ccc(Oc2ccccc2)cc1 (stereo unspecified) | Active | Not Active | Not Active | Active | Not Active | Not Active |
| Cc1ccc(-c2nnc(SC3CC(=O)N(c4ccc(Oc5ccccc5)cc4)C3=O)[nH]2)cc1 (stereo unspecified) | Active | Not Active | Not Active | Active | Not Active | Not Active |
| COc1ccc(Nc2nc(-c3ccc(C)cc3)[n+](Cc3ccccc3)s2)cc1.[Cl-] | Active | Not Active | Not Active | Active | Not Active | Not Active |
| O=C1C=CC(=O)N1c1ccc(Cl)cc1 | Active | Not Active | Not Active | Active | Not Active | Not Active |
| Cc1ccc(S(=O)(=O)C[n+]2sc(N(c3ccccc3)c3ccccc3)nc2-c2ccccc2)cc1 | inactive | – | – | inactive | – | – |
| CCOc1ccc(Nc2nc(-c3ccc(C)cc3)[n+](Cc3ccc([N+](=O)[O-])cc3)s2)cc1.[Br-] | Active | Not Active | Not Active | Active | Not Active | Not Active |
| Cc1cc(C)c(S(=O)(=O)Nc2cc(Br)c(O)c3ccccc23)c(C)c1 | Active | Not Active | Not Active | Active | Not Active | Not Active |
| c1ccc(C[n+]2sc(Nc3ccccc3)nc2-c2ccccc2)cc1 | Active | – | – | Active | – | – |
| COc1ccc(-c2nc(N)s[n+]2-c2ccccc2)cc1.[Cl-] | Active | Not Active | Not Active | Active | Not Active | Not Active |
| Cc1ccc(-c2nc(Nc3ccccc3)s[n+]2CS(=O)(=O)c2ccccc2)cc1.[Cl-] | Active | Not Active | Not Active | Active | Not Active | Not Active |
| Cc1nnc(SC2CC(=O)N(c3ccc(Br)cc3)C2=O)s1 (stereo unspecified) | Active | Not Active | Not Active | Active | Not Active | Not Active |
| O=S(=O)(Nc1cc(Br)c(O)c2ccccc12)c1ccc2ccccc2c1 | inactive | Not Active | Not Active | Active | Not Active | Not Active |
| Cc1ccc(-c2nnc(SC3CC(=O)N(c4ccc5ccccc5c4)C3=O)[nH]2)cc1 (stereo unspecified) | Active | Not Active | Not Active | Active | Not Active | Not Active |
| Cc1ccc(S(=O)(=O)C2=CS(=O)(=O)c3ccccc32)cc1 | Active | Not Active | Not Active | Active | Not Active | Not Active |

Next, values leading:

| Activity [1] | Activity [2] | Activity [3] | Activity [4] | Activity [5] | Activity [6] | Compound |
| --- | --- | --- | --- | --- | --- | --- |
| Active | Not Active | Not Active | Active | Not Active | Not Active | O=C1CC(Sc2nnnn2-c2ccccc2)C(=O)N1c1ccc([N+](=O)[O-])cc1 (stereo unspecified) |
| Active | Not Active | Not Active | Active | Not Active | Not Active | COc1ccc(N2C(=O)CC(Sc3nnc(-c4ccccc4)o3)C2=O)cc1 (stereo unspecified) |
| inactive | Not Active | Not Active | inactive | Not Active | Not Active | O=S(=O)(Nc1ccc(O)c(Br)c1)c1ccc(Cl)cc1 |
| Active | – | – | Active | – | – | O=[N+]([O-])c1ccc(Sc2cccc(Cl)c2)c2nonc12 |
| Active | Not Active | Not Active | Active | Not Active | Not Active | O=S(=O)(C[n+]1sc(Nc2ccc(Cl)cc2Cl)nc1-c1ccccc1)c1ccccc1.[Cl-] |
| Active | Not Active | Not Active | Active | Not Active | Not Active | Cc1occc1-c1nnc(SC2=CS(=O)(=O)c3ccccc32)o1 |
| Active | Not Active | Not Active | Active | Not Active | Not Active | CCC(=O)OCCNc1cc(Sc2nnc(-c3ccccc3)s2)c2nonc2c1[N+](=O)[O-] |
| inactive | Not Active | Not Active | inactive | Not Active | Not Active | CC(C)c1ccc(S(=O)(=O)Nc2ccc(O)c(Br)c2)cc1 |
| Active | Not Active | Not Active | Active | Not Active | Not Active | O=[N+]([O-])c1cc(Br)c2nsnc2c1Sc1nnnn1C1CCCCC1 |
| Active | Not Active | Not Active | Active | Not Active | Not Active | CC(C)c1ccc(S(=O)(=O)Nc2cc(Sc3nc[nH]n3)c(O)c3ccccc23)cc1 |
| Active | Not Active | Not Active | Active | Not Active | Not Active | O=C1CC(Sc2nnc(-c3ccccc3O)o2)C(=O)N1c1ccccc1 (stereo unspecified) |
| Active | Not Active | Not Active | Active | Not Active | Not Active | O=S1(=O)C=C(Sc2nn(-c3ccccc3)c(=S)s2)c2ccccc21 |
| Active | Not Active | Not Active | Active | Not Active | Not Active | O=c1[nH]c(Sc2c([N+](=O)[O-])cc(Br)c3nsnc23)nc2ccccc12 |
| Active | Not Active | Not Active | Active | Not Active | Not Active | O=S(=O)(Nc1cc(Sc2ccccc2)c(O)c2ccccc12)c1ccccc1 |
